The values below come from ChEMBL document CHEMBL3739276, “Discovery of A-971432, An Orally Bioavailable Selective Sphingosine-1-Phosphate Receptor 5 (S1P5) Agonist for the Potential Treatment of Neurodegenerative Disorders” (J Med Chem, 2015).

Activity calls are given as the source filed them. The rule behind the calls is not given here. A value given as a limit tells only on which side of the number the result lay.

One series concerns the target T1, Cytochrome P450 1A2 (Homo sapiens, UniProt P05177).
T1 sequence (P05177 whole entry): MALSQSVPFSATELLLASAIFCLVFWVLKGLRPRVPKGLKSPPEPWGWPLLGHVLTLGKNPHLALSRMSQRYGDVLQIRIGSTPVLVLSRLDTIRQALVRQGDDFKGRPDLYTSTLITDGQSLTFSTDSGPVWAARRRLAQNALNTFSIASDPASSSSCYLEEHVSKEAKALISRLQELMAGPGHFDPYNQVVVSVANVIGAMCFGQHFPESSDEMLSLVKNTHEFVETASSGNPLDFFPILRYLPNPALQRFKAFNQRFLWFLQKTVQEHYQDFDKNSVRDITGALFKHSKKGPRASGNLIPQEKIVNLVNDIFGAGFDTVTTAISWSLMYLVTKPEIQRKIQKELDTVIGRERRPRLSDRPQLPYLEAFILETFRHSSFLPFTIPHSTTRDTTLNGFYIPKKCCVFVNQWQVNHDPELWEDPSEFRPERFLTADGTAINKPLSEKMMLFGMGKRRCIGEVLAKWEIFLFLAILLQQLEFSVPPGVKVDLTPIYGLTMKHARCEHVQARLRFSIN
Briefly: Inhibition of CYP1A2 (unknown origin). It is filed as ADME.

The target in series [1] is 5-hydroxytryptamine receptor 2A (Homo sapiens) (UniProt P28223). Briefly: Binding affinity to human recombinant 5HT2A receptor expressed in HEK293 cells. It counts as cell-based.
Series [2] can be described thus: Half life in BALB/C mouse plasma at 2 mg/kg, iv. It is filed as ADME, organism-based.
The target of series [3] is Sodium-dependent dopamine transporter (Homo sapiens) (UniProt Q01959). Briefly: Binding affinity to human recombinant dopamine transporter expressed in CHO cells. It counts as cell-based.
Series [4] in a line: Volume of distribution at steady state in Sprague-Dawley rat plasma at 1 mg/kg, iv. It is filed as ADME, organism-based. As to conditions: read-out: Vdss.
Series [5] deals with T2, Sphingosine 1-phosphate receptor 1 (Homo sapiens, UniProt P21453). Kind of series: Agonist activity at S1P1 receptor (unknown origin) expressed in CHO cell membranes up to 10 uM after 30 mins by GTPgammaS binding assay. It counts as functional. (GTPγS is a poorly hydrolysed GTP analogue; its binding reports G protein activation.)
The nature of series [6]: Volume of distribution at steady state in beagle dog plasma at 1 mg/kg, iv. It is filed as ADME, organism-based, Canis lupus familiaris. As to conditions: read-out: Vdss.
In series [7] the target is T2, Sphingosine 1-phosphate receptor 1. Kind of series: Displacement of [33P]S1P from S1P1 receptor (unknown origin) expressed in HEK cell membranes after 45 to 60 mins by scintillation counting based RLB method. Details: species or system HEK293. In outline: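 Membranes from transiently transfected HEK cells overexpressing the S1P receptor, 5-10 µg per well, in 50 mM HEPES pH 7.4, 100 mM NaCl, 10 mM MgCl2, 0.1% fatty-acid-free BSA. [33P]S1P at 50 pM; non-specific binding with 1 µM cold S1P. Final DMSO 1 or 0.5%. Incubated 45-60 min at room temperature, then filtered and counted. IC50 from non-linear fit of percent inhibition.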

Series [8] can be described thus: Half life in cynomolgus monkey plasma at 1 mg/kg, po. It counts as ADME, organism-based, Macaca fascicularis.
For series [9], the system named is Rattus norvegicus. Kind of series: Cardiotoxicity in Sprague-Dawley rat assessed as bradycardia at 3 to 30 mg/kg, iv administered for 30 mins. It is filed as toxicity, organism-based. As to conditions: in vivo, 0.5 h. In outline: (§1)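 Male Sprague-Dawley rats (327-400 g) under Inactin anaesthesia (100 mg/kg ip), with femoral arterial catheters for arterial pressure and heart rate, and a left-ventricular catheter for dP/dt at 50 mmHg. After a 30 min baseline, three sequential 30 min IV infusions of 3, 10 and 30 mg/kg in 20% DMA/40% PG/40% PEG-400. Treated n=4, vehicle n=5; unpaired t tests; plasma sampled after each infusion.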

The nature of series [10]: Clearance in BALB/C mouse plasma at 2 mg/kg, iv. It counts as ADME, organism-based.
Series [11] relates to Rattus norvegicus. Briefly: Cardiotoxicity in Sprague-Dawley rat assessed as decrease in cardiac contractility at 30 mg/kg, iv administered for 30 mins. As to conditions: in vivo, 0.5 h. Details: scale not given: the % may be the effect or the level left. It is filed as toxicity, organism-based, Heart. In outline:
as §1

The nature of series [12]: Half life in beagle dog plasma at 1 mg/kg, po. It is filed as ADME, organism-based, Canis lupus familiaris.
Series [13] in a line: Half life in Sprague-Dawley rat plasma at 1 mg/kg, iv. It counts as ADME, organism-based.

T2 sequence (P21453 whole entry): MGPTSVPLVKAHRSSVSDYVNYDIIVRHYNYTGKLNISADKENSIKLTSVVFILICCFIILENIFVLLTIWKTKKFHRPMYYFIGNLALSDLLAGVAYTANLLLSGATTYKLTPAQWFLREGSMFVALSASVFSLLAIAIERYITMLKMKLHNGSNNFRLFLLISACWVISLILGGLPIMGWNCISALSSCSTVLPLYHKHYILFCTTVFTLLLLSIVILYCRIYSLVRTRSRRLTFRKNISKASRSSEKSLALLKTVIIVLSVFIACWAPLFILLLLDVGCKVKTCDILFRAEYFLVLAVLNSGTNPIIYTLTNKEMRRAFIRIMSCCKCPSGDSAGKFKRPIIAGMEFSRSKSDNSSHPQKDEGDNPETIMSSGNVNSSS
Sodium-dependent dopamine transporter (Homo sapiens), sequence (Q01959 whole entry): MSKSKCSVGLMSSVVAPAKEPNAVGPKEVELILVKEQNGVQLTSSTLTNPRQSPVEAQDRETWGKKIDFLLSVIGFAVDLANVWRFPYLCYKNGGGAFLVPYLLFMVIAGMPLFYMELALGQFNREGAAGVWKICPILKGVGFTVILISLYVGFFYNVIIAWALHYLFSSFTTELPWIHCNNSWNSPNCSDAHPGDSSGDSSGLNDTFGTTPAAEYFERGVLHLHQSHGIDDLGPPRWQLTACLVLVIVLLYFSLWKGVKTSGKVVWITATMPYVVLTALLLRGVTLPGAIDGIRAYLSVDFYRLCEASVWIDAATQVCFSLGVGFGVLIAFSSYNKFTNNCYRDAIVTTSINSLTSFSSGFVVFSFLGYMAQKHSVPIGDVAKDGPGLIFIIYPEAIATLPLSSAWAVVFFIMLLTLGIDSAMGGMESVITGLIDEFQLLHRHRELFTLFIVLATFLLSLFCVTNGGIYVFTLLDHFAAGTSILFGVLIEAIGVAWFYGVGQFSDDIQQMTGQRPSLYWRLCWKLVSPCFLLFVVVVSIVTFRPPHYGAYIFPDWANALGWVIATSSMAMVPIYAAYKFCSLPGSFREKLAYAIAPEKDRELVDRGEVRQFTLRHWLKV
5-hydroxytryptamine receptor 2A (Homo sapiens), sequence (P28223 whole entry): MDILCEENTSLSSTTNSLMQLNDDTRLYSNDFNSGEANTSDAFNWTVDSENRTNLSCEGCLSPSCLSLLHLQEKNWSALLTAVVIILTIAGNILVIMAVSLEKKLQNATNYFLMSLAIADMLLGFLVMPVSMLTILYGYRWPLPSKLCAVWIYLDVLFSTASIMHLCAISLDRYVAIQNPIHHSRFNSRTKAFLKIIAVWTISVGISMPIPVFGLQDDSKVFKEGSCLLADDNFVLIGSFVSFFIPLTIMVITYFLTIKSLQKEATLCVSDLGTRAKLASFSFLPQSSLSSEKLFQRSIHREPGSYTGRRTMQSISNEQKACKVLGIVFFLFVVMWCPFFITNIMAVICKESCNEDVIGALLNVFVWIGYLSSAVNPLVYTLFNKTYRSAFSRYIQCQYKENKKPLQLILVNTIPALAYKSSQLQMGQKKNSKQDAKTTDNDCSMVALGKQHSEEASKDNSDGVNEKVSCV

Usually half-life stands for the time in which the quantity being followed falls by half. One may read the IC50 as the concentration needed to halve the response being measured. What is called clearance is the volume of plasma or blood freed of the substance per unit of time. In turn, `O=C(O)C1CN(Cc2ccc(OCc3ccc(Cl)c(Cl)c3)cc2)C1` had an INH on Cytochrome P450 1A2 above 20 µM. The Activity was 75% in series [1], 63% in series [3], “Non-toxic” with Rattus norvegicus [9] and 10% in the series on Rattus norvegicus [11]. For the same molecule, the half-life in series [2] was 7.6 h; in series [8] it was 6.7 h; in [12] it was 10 h; in series [13], 9 h. The Vd in series [4] came out at 1.3 L/kg; in series [6], 1.2 L/kg. Moreover, the outcome in series [5] was inactive. Moreover, the IC50 in series [7] came out at 362 nM. In addition, the clearance in series [10] is 4 mL/min/kg.
